ChEMBL document CHEMBL1770131, “Radiosynthesis and preliminary evaluation of 4-[18F]fluoro-N-[4-[6-(isopropylamino)pyrimidin-4-yl]-1,3-thiazol-2-yl]-N-methylbenzamide as a new positron emission tomography ligand for metabotropic glutamate receptor subtype 1” (Bioorg Med Chem Lett, 2011)
Blank lines part the entries; values can stand above or below the molecule they belong to. Active and inactive are the calls of the source. The calls are words filed in the database; no cut-off is given here.

What was measured:
Cerebral cortex [1] = test: Biodistribution in Sprague-Dawley rat cerebral cortex at 5 MBq, iv after 30 mins by autoradiography; type: ADME, organism-based; details: in vivo, 0.5 h
How it was run: (§1)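 Male Sprague–Dawley rats given about 5 MBq radioligand in saline by tail vein, with or without co-injected JNJ16259685 at 1 mg/kg. Killed by cervical dislocation 30 min after injection. Brains frozen on dry ice, cut into 20 µm sagittal sections, and imaged by autoradiography as for the in vitro sections.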

Thalamus [2] = test: Biodistribution in Sprague-Dawley rat thalamus at 5 MBq, iv after 30 mins by autoradiography in presence of 1 mg/kg of mGluR1 antagonist JNJ16259685; type: organism-based; parameters: dose 1 mg/kg, route intravenous; details: in vivo, 0.5 h; how it was run: as §1
Striatum [3] = test: Biodistribution in Sprague-Dawley rat striatum at 5 MBq, iv after 30 mins by autoradiography in presence of 1 mg/kg of mGluR1 antagonist JNJ16259685; type: organism-based; parameters: dose 1 mg/kg, route intravenous; details: in vivo, 0.5 h; how it was run: as §1
[4] = Octanol-water distribution coefficient, Log D of the compound in at pH 7.4 by shaking method; type: physicochemical
How it was run: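 Radioligand partitioned between n-octanol and PBS at pH 7.4 by shaking. Vortexed 3 min at room temperature, centrifuged 3500 rpm for 5 min. 1 mL of each phase weighed and counted. Organic layer re-partitioned until Log D values were consistent. Log D = Log[cpm/g octanol / cpm/g PBS]. Done in triplicate.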

Rattus norvegicus [5] = test: Biodistribution in Sprague-Dawley rat pons-medulla at 5 MBq, iv after 30 mins by autoradiography; type: ADME, organism-based; details: in vivo, 0.5 h; how it was run: as §1
Thalamus [6] = test: Biodistribution in Sprague-Dawley rat thalamus at 5 MBq, iv after 30 mins by autoradiography; type: ADME, organism-based; details: in vivo, 0.5 h; how it was run: as §1
Hippocampus [7] = test: Biodistribution in Sprague-Dawley rat hippocampus at 5 MBq, iv after 30 mins by autoradiography; type: ADME, organism-based; details: in vivo, 0.5 h; how it was run: as §1
Striatum [8] = test: Biodistribution in Sprague-Dawley rat striatum at 5 MBq, iv after 30 mins by autoradiography; type: ADME, organism-based; details: in vivo, 0.5 h; how it was run: as §1
Rattus norvegicus [9] = test: Biodistribution in Sprague-Dawley rat pons-medulla at 5 MBq, iv after 30 mins by autoradiography in presence of 1 mg/kg of mGluR1 antagonist JNJ16259685; type: organism-based; parameters: dose 1 mg/kg, route intravenous; details: in vivo, 0.5 h; how it was run: as §1
Cerebellum [10] = test: Biodistribution in Sprague-Dawley rat cerebellum at 5 MBq, iv after 30 mins by autoradiography; type: ADME, organism-based; details: in vivo, 0.5 h; how it was run: as §1
Cerebellum [11] = test: Biodistribution in Sprague-Dawley rat cerebellum at 5 MBq, iv after 30 mins by autoradiography in presence of 1 mg/kg of mGluR1 antagonist JNJ16259685; type: organism-based; parameters: dose 1 mg/kg, route intravenous; details: in vivo, 0.5 h; how it was run: as §1
Cerebral cortex [12] = test: Biodistribution in Sprague-Dawley rat cerebral cortex at 5 MBq, iv after 30 mins by autoradiography in presence of 1 mg/kg of mGluR1 antagonist JNJ16259685; type: organism-based; parameters: dose 1 mg/kg, route intravenous; details: in vivo, 0.5 h; how it was run: as §1
Hippocampus [13] = test: Biodistribution in Sprague-Dawley rat hippocampus at 5 MBq, iv after 30 mins by autoradiography in presence of 1 mg/kg of mGluR1 antagonist JNJ16259685; type: organism-based; parameters: dose 1 mg/kg, route intravenous; details: in vivo, 0.5 h; how it was run: as §1
[14] = target: Metabotropic glutamate receptor 1 (Rattus norvegicus) (UniProt P23385); test: Binding affinity to mGluR1 in rat thalamus at 1 MBq/ml after 30 mins by autoradiography in presence of 1 uM non-radiolabeled compound; type: tissue-based; details: 1 M, tested as the 18F-labelled form
Chain of Metabotropic glutamate receptor 1 (Rattus norvegicus) (P23385 19-1199 limits assumed): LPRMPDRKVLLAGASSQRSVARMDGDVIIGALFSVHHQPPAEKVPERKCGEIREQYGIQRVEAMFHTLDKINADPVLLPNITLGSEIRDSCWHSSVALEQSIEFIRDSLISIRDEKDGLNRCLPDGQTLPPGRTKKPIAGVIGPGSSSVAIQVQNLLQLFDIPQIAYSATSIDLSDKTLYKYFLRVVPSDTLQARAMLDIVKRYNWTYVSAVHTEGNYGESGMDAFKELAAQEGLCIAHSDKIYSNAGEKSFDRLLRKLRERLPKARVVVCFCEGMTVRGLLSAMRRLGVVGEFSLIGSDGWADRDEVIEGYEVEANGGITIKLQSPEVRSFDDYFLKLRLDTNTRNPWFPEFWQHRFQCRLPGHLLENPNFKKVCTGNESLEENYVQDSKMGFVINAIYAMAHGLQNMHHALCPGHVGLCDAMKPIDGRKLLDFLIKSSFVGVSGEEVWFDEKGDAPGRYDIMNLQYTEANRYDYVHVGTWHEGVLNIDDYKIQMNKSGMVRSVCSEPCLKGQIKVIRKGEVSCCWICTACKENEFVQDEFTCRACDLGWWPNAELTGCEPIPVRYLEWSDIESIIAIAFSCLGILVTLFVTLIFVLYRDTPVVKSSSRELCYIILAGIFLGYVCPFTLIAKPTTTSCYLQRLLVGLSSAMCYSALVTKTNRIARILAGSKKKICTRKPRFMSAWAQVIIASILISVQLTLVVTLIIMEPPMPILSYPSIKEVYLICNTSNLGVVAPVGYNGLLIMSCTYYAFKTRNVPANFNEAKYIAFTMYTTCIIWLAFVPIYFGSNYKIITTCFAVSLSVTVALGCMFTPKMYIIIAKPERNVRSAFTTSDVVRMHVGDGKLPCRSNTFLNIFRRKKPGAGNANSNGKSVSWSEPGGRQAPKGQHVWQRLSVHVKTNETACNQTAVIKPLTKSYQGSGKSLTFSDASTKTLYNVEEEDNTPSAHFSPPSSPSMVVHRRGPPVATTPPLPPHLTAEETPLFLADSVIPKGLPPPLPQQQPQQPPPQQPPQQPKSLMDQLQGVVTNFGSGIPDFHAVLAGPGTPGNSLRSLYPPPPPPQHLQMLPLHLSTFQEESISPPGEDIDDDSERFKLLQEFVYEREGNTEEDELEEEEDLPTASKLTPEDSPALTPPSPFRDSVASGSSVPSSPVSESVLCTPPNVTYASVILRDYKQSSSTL
How it was run: (§2)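 Rat brain sections pre-incubated 3 × 5 min at room temperature in Tris-HCl (50 mM, pH 7.4, 1.2 mM MgCl2, 2 mM CaCl2). Then incubated 30 min at room temperature in fresh buffer with radioligand (1 MBq/mL; in saline with 5% ethanol and Tween80), with or without 1 µM unlabeled ligand, JNJ16259685 or MPEP. Washed 3 × 5 min in cold buffer, dipped in cold water, air-dried, exposed to imaging plate.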

[15] = target: Metabotropic glutamate receptor 1 (Rattus norvegicus) (UniProt P23385); test: Binding affinity to mGluR1 in rat hippocampus at 1 MBq/ml after 30 mins by autoradiography in presence of 1 uM of mGluR1 antagonist JNJ16259685; type: tissue-based; details: 1 M, tested as the 18F-labelled form; how it was run: as §2
[16] = target: Metabotropic glutamate receptor 1 (Rattus norvegicus) (UniProt P23385); test: Binding affinity to mGluR1 in rat thalamus at 1 MBq/ml after 30 mins by autoradiography; type: tissue-based; details: 1 M, tested as the 18F-labelled form; how it was run: as §2
[17] = target: Metabotropic glutamate receptor 1 (Rattus norvegicus) (UniProt P23385); test: Binding affinity to mGluR1 in rat cerebellum at 1 MBq/ml after 30 mins by autoradiography in presence of 1 uM of mGluR1 antagonist JNJ16259685; type: tissue-based; details: 1 M, tested as the 18F-labelled form; how it was run: as §2
[18] = target: Metabotropic glutamate receptor 1 (Rattus norvegicus) (UniProt P23385); test: Binding affinity to mGluR1 in rat striatum at 1 MBq/ml after 30 mins by autoradiography; type: tissue-based; details: 1 M, tested as the 18F-labelled form; how it was run: as §2
[19] = target: Metabotropic glutamate receptor 1 (Rattus norvegicus) (UniProt P23385); test: Binding affinity to mGluR1 in rat cerebellum at 1 MBq/ml after 30 mins by autoradiography in presence of 1 uM of mGluR5 antagonist MPEP; type: tissue-based; details: 1 M, tested as the 18F-labelled form; how it was run: as §2
[20] = target: Metabotropic glutamate receptor 1 (Rattus norvegicus) (UniProt P23385); test: Binding affinity to mGluR1 in rat pons-medulla at 1 MBq/ml after 30 mins by autoradiography in presence of 1 uM of mGluR5 antagonist MPEP; details: 1 M, tested as the 18F-labelled form; how it was run: as §2
[21] = target: Metabotropic glutamate receptor 1 (Rattus norvegicus) (UniProt P23385); test: Binding affinity to mGluR1 in rat thalamus at 1 MBq/ml after 30 mins by autoradiography in presence of 1 uM of mGluR1 antagonist JNJ16259685; type: tissue-based; details: 1 M, tested as the 18F-labelled form; how it was run: as §2
[22] = target: Metabotropic glutamate receptor 1 (Rattus norvegicus) (UniProt P23385); test: Binding affinity to mGluR1 in rat cerebral cortex at 1 MBq/ml after 30 mins by autoradiography; type: tissue-based; details: 1 M, tested as the 18F-labelled form; how it was run: as §2
[23] = target: Metabotropic glutamate receptor 1 (Rattus norvegicus) (UniProt P23385); test: Binding affinity to mGluR1 in rat cerebral cortex at 1 MBq/ml after 30 mins by autoradiography in presence of 1 uM of mGluR1 antagonist JNJ16259685; type: tissue-based; details: 1 M, tested as the 18F-labelled form; how it was run: as §2
[24] = target: Metabotropic glutamate receptor 1 (Rattus norvegicus) (UniProt P23385); test: Binding affinity to mGluR1 in rat striatum at 1 MBq/ml after 30 mins by autoradiography in presence of 1 uM of mGluR1 antagonist JNJ16259685; type: tissue-based; details: 1 M, tested as the 18F-labelled form; how it was run: as §2
[25] = target: Metabotropic glutamate receptor 1 (Rattus norvegicus) (UniProt P23385); test: Binding affinity to mGluR1 in rat striatum at 1 MBq/ml after 30 mins by autoradiography in presence of 1 uM non-radiolabeled compound; type: tissue-based; details: 1 M, tested as the 18F-labelled form; how it was run: as §2
[26] = target: Metabotropic glutamate receptor 1 (Rattus norvegicus) (UniProt P23385); test: Binding affinity to mGluR1 in rat whole brain at 1 MBq/ml after 30 mins by autoradiography in presence of 1 uM non-radiolabeled compound; details: 1 M, tested as the 18F-labelled form; how it was run: as §2
[27] = target: Metabotropic glutamate receptor 1 (Rattus norvegicus) (UniProt P23385); test: Binding affinity to mGluR1 in rat cerebellum at 1 MBq/ml after 30 mins by autoradiography in presence of 1 uM non-radiolabeled compound; type: tissue-based; details: 1 M, tested as the 18F-labelled form; how it was run: as §2
[28] = target: Metabotropic glutamate receptor 1 (Rattus norvegicus) (UniProt P23385); test: Binding affinity to mGluR1 in rat pons-medulla at 1 MBq/ml after 30 mins by autoradiography in presence of 1 uM non-radiolabeled compound; details: 1 M, tested as the 18F-labelled form; how it was run: as §2
[29] = target: Metabotropic glutamate receptor 1 (Rattus norvegicus) (UniProt P23385); test: Binding affinity to mGluR1 in rat cerebral cortex at 1 MBq/ml after 30 mins by autoradiography in presence of 1 uM of mGluR5 antagonist MPEP; type: tissue-based; details: 1 M, tested as the 18F-labelled form; how it was run: as §2
[30] = target: Metabotropic glutamate receptor 1 (Rattus norvegicus) (UniProt P23385); test: Binding affinity to mGluR1 in rat hippocampus at 1 MBq/ml after 30 mins by autoradiography in presence of 1 uM of mGluR5 antagonist MPEP; type: tissue-based; details: 1 M, tested as the 18F-labelled form; how it was run: as §2
[31] = target: Metabotropic glutamate receptor 1 (Rattus norvegicus) (UniProt P23385); test: Binding affinity to mGluR1 in rat hippocampus at 1 MBq/ml after 30 mins by autoradiography in presence of 1 uM non-radiolabeled compound; type: tissue-based; details: 1 M, tested as the 18F-labelled form; how it was run: as §2
[32] = target: Metabotropic glutamate receptor 1 (Rattus norvegicus) (UniProt P23385); test: Binding affinity to mGluR1 in rat cerebral cortex at 1 MBq/ml after 30 mins by autoradiography in presence of 1 uM non-radiolabeled compound; type: tissue-based; details: 1 M, tested as the 18F-labelled form; how it was run: as §2
[33] = target: Metabotropic glutamate receptor 1 (Rattus norvegicus) (UniProt P23385); test: Binding affinity to mGluR1 in rat striatum at 1 MBq/ml after 30 mins by autoradiography in presence of 1 uM of mGluR5 antagonist MPEP; type: tissue-based; details: 1 M, tested as the 18F-labelled form; how it was run: as §2
[34] = target: Metabotropic glutamate receptor 1 (Rattus norvegicus) (UniProt P23385); test: Binding affinity to mGluR1 in rat cerebellum at 1 MBq/ml after 30 mins by autoradiography; type: tissue-based; details: 1 M, tested as the 18F-labelled form; how it was run: as §2
[35] = target: Metabotropic glutamate receptor 1 (Rattus norvegicus) (UniProt P23385); test: Binding affinity to mGluR1 in rat thalamus at 1 MBq/ml after 30 mins by autoradiography in presence of 1 uM of mGluR5 antagonist MPEP; type: tissue-based; details: 1 M, tested as the 18F-labelled form; how it was run: as §2
[36] = target: Metabotropic glutamate receptor 1 (Rattus norvegicus) (UniProt P23385); test: Binding affinity to mGluR1 in rat hippocampus at 1 MBq/ml after 30 mins by autoradiography; type: tissue-based; details: 1 M, tested as the 18F-labelled form; how it was run: as §2
[37] = target: Metabotropic glutamate receptor 1 (Rattus norvegicus) (UniProt P23385); test: Binding affinity to mGluR1 in rat pons-medulla at 1 MBq/ml after 30 mins by autoradiography in presence of 1 uM of mGluR1 antagonist JNJ16259685; details: 1 M, tested as the 18F-labelled form; how it was run: as §2
[38] = target: Metabotropic glutamate receptor 1 (Rattus norvegicus) (UniProt P23385); test: Binding affinity to mGluR1 in rat pons-medulla at 1 MBq/ml after 30 mins by autoradiography; details: 1 M, tested as the 18F-labelled form; how it was run: as §2
[39] = target: Metabotropic glutamate receptor 1 (Rattus norvegicus) (UniProt P23385); test: Binding affinity to mGluR1 in rat whole brain at 1 MBq/ml after 30 mins by autoradiography in presence of 1 uM of mGluR1 antagonist JNJ16259685; details: 1 M, tested as the 18F-labelled form; how it was run: as §2

Drug uptake (Cerebral cortex [1]): 342.2 PSL/mm2
Drug uptake (Thalamus [2]): 63.1 PSL/mm2
Drug uptake (Striatum [3]): 54.1 PSL/mm2
logD [4]: 1.46
Drug uptake (Rattus norvegicus [5]): 69.3 PSL/mm2
Drug uptake (Thalamus [6]): 672.6 PSL/mm2
Drug uptake (Hippocampus [7]): 428.1 PSL/mm2
Drug uptake (Striatum [8]): 478.5 PSL/mm2
Drug uptake (Rattus norvegicus [9]): 58.8 PSL/mm2
Drug uptake (Cerebellum [10]): 635.9 PSL/mm2
Drug uptake (Cerebellum [11]): 76.6 PSL/mm2
Drug uptake (Cerebral cortex [12]): 49.6 PSL/mm2
Drug uptake (Hippocampus [13]): 58.3 PSL/mm2
Structure (SMILES): CC(C)Nc1cc(-c2csc(N(C)C(=O)c3ccc([18F])cc3)n2)ncn1

Activity [14]: inactive
Activity [15]: inactive
Activity [16]: 739 PSL/mm2
Activity [17]: inactive
Activity [18]: 568 PSL/mm2
Activity [19]: 683 PSL/mm2
Activity [20]: 181 PSL/mm2
Activity [21]: inactive
Activity [22]: 375 PSL/mm2
Activity [23]: inactive
Activity [24]: inactive
Activity [25]: inactive
Activity [26]: 6.9 PSL/mm2
Activity [27]: inactive
Activity [28]: inactive
Activity [29]: 316 PSL/mm2
Activity [30]: 602 PSL/mm2
Activity [31]: inactive
Activity [32]: inactive
Activity [33]: 497 PSL/mm2
Activity [34]: 719 PSL/mm2
Activity [35]: 618 PSL/mm2
Activity [36]: 680 PSL/mm2
Activity [37]: inactive
Activity [38]: 222 PSL/mm2
Activity [39]: 6.7 PSL/mm2
Structure (SMILES): CC(C)Nc1cc(-c2csc(N(C)C(=O)c3ccc(F)cc3)n2)ncn1
